Here are results for 71 compounds from ChEMBL document CHEMBL4513216, “Probing the Open Global Health Chemical Diversity Library for Multistage-Active Starting Points for Next-Generation Antimalarials” (ACS Infect Dis, 2020).

This data set can be described thus: Toxicity liver stage against HepG2, at 10uM. To be noted: human, HepG2-A16-CD81EGFP cells; read-out: INHIBITION
Further details: test concentration 10 uM, cell line HepG2-A16-CD81EGFP. The format is cell-based. The method in brief:
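Uninfected HepG2-A16-CD81EGFP cells, 3 × 10^3 per well, 1536-well, plated on prespotted compound at 10 μM final, parasite-free screening media added to match infected plates; puromycin 10 μM positive, DMSO 0.5% negative; run in parallel with 48 h PbLuc assay at 37 °C, 5% CO2; viability by CellTiter-Glo luminescence, normalized to controls.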

Take `O=C1CC2(CCN(C(=O)Cc3cc4c(cc3Cl)OCCO4)C2)C(=O)N1` (stereo unspecified): the cytotoxicity at 10 µM is 12.7%.

In the case of `CCc1nc(NC2CC(=O)N(CC3CCCCC3)C2)ncc1C` (stereo unspecified), the cytotoxicity at 10 µM is -4.55%.

In the case of `CC(=O)Nc1ncc(S(=O)(=O)Nc2cccc(O)c2)s1`, the cytotoxicity at 10 µM stood at 8.49%.

Turning to `Cc1cc(CN(Cc2cccnc2)CC2CCCO2)on1` (stereo unspecified), the cytotoxicity at 10 µM was -7.03%.

With `CCN1CC(C(=O)N(C)Cc2ccon2)CC1=O` (stereo unspecified), the cytotoxicity at 10 µM was found to be 7.08%.

Turning to `Cc1n[nH]c(C2CN(CC(=O)NCc3ccco3)CCO2)n1` (stereo unspecified), the cytotoxicity at 10 µM is 23%.

On to `CN(C)C(=O)[C@H]1C[C@H]2CN(S(=O)(=O)c3ccccc3)C[C@@H]1O2`, for which the cytotoxicity at 10 µM is -83.1%.

For `CCN(C(=O)CN1CCCC1Cc1ccccc1)c1ccccc1` (stereo unspecified), the cytotoxicity at 10 µM was 0.686%.

For the compound `CC(C)(C)c1cn2c(n1)C(CNCc1cnn3ccccc13)CCC2` (stereo unspecified), the cytotoxicity at 10 µM is -13.4%.

With `O=C(CC1CSc2nccc(=O)n21)NCc1cc(-c2ccco2)on1` (stereo unspecified), the cytotoxicity at 10 µM is -11.3%.

For `Cc1nc2c(c(=O)[nH]1)CCN(C(=O)c1cccc3nccnc13)C2`, the cytotoxicity at 10 µM was -16.8%.

Consider `Cc1cc(C2CCCN(C(=O)CN3CCN(C)CC3)C2)n[nH]1` (stereo unspecified), for which the cytotoxicity at 10 µM is -4.18%.

With `CN(Cc1ccco1)[C@@H]1CN(Cc2ccc(F)cc2)[C@@H]2CCCO[C@H]12`, the cytotoxicity at 10 µM is -70.6%.

`COc1ncc(-c2cc(NCCN(C)C)nc3[nH]ccc23)c(OC)n1`: the cytotoxicity at 10 µM was -20.7%.

Turning to `O=C(c1ccco1)N1CCN2C[C@H](OCc3cccnc3)C[C@H]2C1`, the cytotoxicity at 10 µM was -77%.

As to `CN(C)c1ncc(-c2ccc(F)cc2)c(C2CNCCO2)n1` (stereo unspecified), the cytotoxicity at 10 µM was -5.68%.

Consider `Cn1cnc2c1CCN(CC(=O)N(Cc1ccsc1)C1CC1)C2`, for which the cytotoxicity at 10 µM was -0.157%.

Take `COC(=O)N1CCCC(C(=O)N(C)C)C1` (stereo unspecified): the cytotoxicity at 10 µM is -5.87%.

Turning to `CCc1noc(C)c1C(=O)N1CCCC1Cn1nc(C)cc1C` (stereo unspecified), the cytotoxicity at 10 µM was -5.48%.

With `CC(=O)N1CCO[C@@H]2CN(S(=O)(=O)c3ccc(F)cc3)CC[C@@H]2C1`, the cytotoxicity at 10 µM turned out to be 13.7%.

As to `CC(=O)Nc1ccc([C@@H](O)[C@H]2COCC(=O)N2CC(C)C)cc1`, the cytotoxicity at 10 µM is -6.6%.

For the compound `Cc1cnc2n(c1=O)CC(C(=O)Nc1ccccc1Cl)CS2` (stereo unspecified), the cytotoxicity at 10 µM was -10.7%.

With `COc1ccc(CNc2n[nH]c(C)n2)cc1`, the cytotoxicity at 10 µM amounted to 1.64%.

In the case of `O=C1CN(c2cc(-c3ccccc3F)nc3ccnn23)CCCN1`, the cytotoxicity at 10 µM was determined as 2.77%.

`O=C(Nc1ccc(-c2ccccc2)cn1)C1CCCN1C(=O)C1CC1` (stereo unspecified): the cytotoxicity at 10 µM was -1.6%.

For the compound `CC(C)n1nc2c(cc1=O)CN(Cc1nc(-c3ccoc3)no1)CC2`, the cytotoxicity at 10 µM stood at 10.2%.

`CS(=O)(=O)Nc1ccn(Cc2cccc(Cl)c2)n1`: the cytotoxicity at 10 µM was found to be 8.66%.

With `Cc1n[nH]c(C2CN(C(=O)CCOCC(F)(F)F)CCO2)n1` (stereo unspecified), the cytotoxicity at 10 µM is -12.9%.

`CC1CN(c2cc(CNCc3cccc4c3OCCO4)ccn2)CCO1` (stereo unspecified): the cytotoxicity at 10 µM turned out to be 3.96%.

In the case of `Cc1cnccc1-c1cnn(CCNC(=O)c2ccncc2)c1C1CC1`, the cytotoxicity at 10 µM is 6.95%.

For `Cc1ccc(CN(C)C(=O)CN2CCOC(Cn3cccn3)C2)o1` (stereo unspecified), the cytotoxicity at 10 µM was -0.906%.

As to `COc1cc(NC(=O)C2CC(=O)N(c3cccc(F)c3)C2)ncn1` (stereo unspecified), the cytotoxicity at 10 µM is -1.73%.

For `COCC(=O)N1CCN(Cc2coc(-c3cccc(F)c3)n2)CC1`, the cytotoxicity at 10 µM was -7.16%.

As to `Cc1ccc(O)c(CNC2CCCN(Cc3noc(C4CC4)n3)C2)n1` (stereo unspecified), the cytotoxicity at 10 µM is -5.59%.

As to `Cc1ccccc1N1CCN(C(=O)CSc2ccncc2)CC1=O`, the cytotoxicity at 10 µM amounted to 6.71%.

As to `CC(C)(N)C(=O)N1CCCC1c1cncc(Oc2ccc(F)cc2)n1` (stereo unspecified), the cytotoxicity at 10 µM was found to be 1.11%.

Take `CCn1cc(NS(=O)(=O)c2ccc(F)cc2)c(C(=O)NCC(C)C)n1`: the cytotoxicity at 10 µM was found to be 6.6%.

For the compound `O=C(c1cccs1)N1CCOCC2(C1)CN(c1cccnc1)C(=O)CO2` (stereo unspecified), the cytotoxicity at 10 µM came out at 3.36%.

Consider `Cc1cncc(C2CCN(C(=O)c3ccc(-n4cccn4)nc3)CC2)n1`, for which the cytotoxicity at 10 µM was -0.701%.

As for `O=c1nc(SCc2ccncc2)c2c(n1CCO)CCC2`, the cytotoxicity at 10 µM turned out to be 6.9%.

On to `CCn1ccnc1CN1CCN(CC(=O)NC(C)(C#N)C2CC2)CC1` (stereo unspecified), for which the cytotoxicity at 10 µM is -8.24%.

`O=C(CCNc1ncccn1)NCc1csc(Br)c1`: the cytotoxicity at 10 µM is 5.15%.

With `O=C(COc1ccccc1)N1CCC[C@]2(C[C@@H](OCC3CC3)CO2)C1`, the cytotoxicity at 10 µM was -1.69%.

As to `N#Cc1ccc(C(=O)N2CCOC[C@H](Oc3cnccn3)C2)cc1`, the cytotoxicity at 10 µM came to 5.88%.

`CNC(=O)C1CCN(C(=O)c2coc(COc3ccc(OC)cc3)n2)C1` (stereo unspecified): the cytotoxicity at 10 µM is -1.74%.

Regarding `O=C(CCCc1nnc(-c2ccccc2)o1)N1CCN(CCO)CC1`, the cytotoxicity at 10 µM is -6.31%.

With `Cn1ccc(CN2CCC(NC(=O)C3CCCCC3)CC2)cc1=O`, the cytotoxicity at 10 µM was -13%.

In the case of `CC(C)CCN(C)C(=O)c1cc(CN2CCC(O)CC2)on1`, the cytotoxicity at 10 µM came to 1.06%.

Take `Cc1ccc(F)cc1S(=O)(=O)NCc1cccc(CS(C)(=O)=O)c1`: the cytotoxicity at 10 µM was -10.6%.

Take `CCSc1ccccc1C(=O)N1CC2(COC(C)(C)OC2)C1`: the cytotoxicity at 10 µM was -3.45%.

In the case of `CCOC(=O)C1CCCCN1Cc1c[nH]nc1-c1cc2ccccc2o1` (stereo unspecified), the cytotoxicity at 10 µM was determined as 4.8%.

With `COc1cccc(OC2CN(C(=O)CCn3cnnn3)C2)c1`, the cytotoxicity at 10 µM is -0.0726%.

`CCOc1ccccc1-c1noc(CN2CCN(CCOC)CC2)n1`: the cytotoxicity at 10 µM was -4.9%.

For the compound `O=C(NCCc1c[nH]cn1)c1n[nH]c2c1CCC2`, the cytotoxicity at 10 µM came out at 1.67%.

Take `CC(C(=O)Nc1cccc(Cl)c1SC(F)F)S(C)(=O)=O` (stereo unspecified): the cytotoxicity at 10 µM worked out at 0.685%.

Take `COc1cccc(CN2CCOC(c3cnccn3)C2)c1F` (stereo unspecified): the cytotoxicity at 10 µM turned out to be 8.63%.

Regarding `CN(C)CCNc1cc(-c2ncccc2C(F)(F)F)c2cc[nH]c2n1`, the cytotoxicity at 10 µM was found to be 7.2%.

Regarding `Cc1nnc(SCCCNc2cc(C3CC3)ncn2)s1`, the cytotoxicity at 10 µM came out at 19.8%.

Regarding `Cc1nc[nH]c1CN1CCN(C(=O)c2cccs2)[C@H]2CS(=O)(=O)C[C@H]21`, the cytotoxicity at 10 µM was -0.0714%.

In the case of `Cc1nnn2c1COCC(CNC(=O)c1ccnnc1)C2` (stereo unspecified), the cytotoxicity at 10 µM is -1.35%.

`O=C(CN1CCCC(Cn2cncn2)C1)NCc1ccco1` (stereo unspecified): the cytotoxicity at 10 µM is -0.587%.

For `CCc1nnc(Nc2cccc(C3CCN(C)CC3)n2)s1`, the cytotoxicity at 10 µM is -28.6%.

For `COCC(=O)Nc1ccc2c(c1)CN(C(=O)c1ccco1)CC2`, the cytotoxicity at 10 µM is 7.58%.

With `Cn1cc(C(=O)N2CCCC(c3cnccn3)C2)cn1` (stereo unspecified), the cytotoxicity at 10 µM was -10.5%.

As to `CN1CCCC1c1cc2cccnc2n1Cc1ccc(F)cc1` (stereo unspecified), the cytotoxicity at 10 µM was 5.44%.

For the compound `CN(C)CC1CN(Cc2nc(-c3cccnc3)no2)CCO1` (stereo unspecified), the cytotoxicity at 10 µM is -2.03%.

Regarding `Cc1oncc1C(=O)N1CCCc2c(C#N)nn(C)c2C1`, the cytotoxicity at 10 µM was -134%.

Regarding `Cc1ccccc1C(O)CNS(=O)(=O)Cc1cccc(C#N)c1` (stereo unspecified), the cytotoxicity at 10 µM was -5.43%.

As for `COC(=O)c1cccc(CNC(=O)CC(F)(F)F)c1`, the cytotoxicity at 10 µM worked out at 17.4%.

Turning to `Cc1nc2c(c(C)c1CC(=O)NC(C)c1ccccc1)c(=O)[nH]n2C` (stereo unspecified), the cytotoxicity at 10 µM was -3.44%.

`O=C1CN(C(=O)C2CN(c3ccc(F)cc3)CCO2)CCN1` (stereo unspecified): the cytotoxicity at 10 µM came out at 3.04%.
